As usually defined, the Cmax is the highest concentration seen after dosing. Usually AUC(0-t) stands for the area under the concentration-time curve up to a stated or last time point. Low values mean low exposure, high ones high exposure. The term IC50 denotes the concentration that inhibits the measured activity by half. For orientation: CLint scaled means the capacity of the preparation to metabolise the compound, expressed as a volume cleared per time. High values mean faster metabolism, low ones greater metabolic stability. As usually defined, the Ki is a measure of affinity in units of concentration, obtained from inhibition or displacement. High values mean a looser hold on the target, low ones a stronger hold on the target.

Data set [1] can be described thus: Cmax in male rat at 150 mg/kg, po after 7 days. It counts as ADME, organism-based. On the set-up: dose 150 mg/kg, time 7 day, route po. The following applies: in vivo.
Data set [2] is described as follows: AUC (0 to 8 hrs) in female mouse at 100 mg/kg, po administered as single dose. As to conditions: in vivo; call rule not given here.
Data set [3] concerns Rattus norvegicus. In words: Reduction in LPS/BzATP-induced IL-1beta release in icv dosed Sprague-Dawley rat frontal cortex assessed as minimal effective dose pretreated 1 hr before BzATP stimulus. It counts as functional. As to conditions: read-out: MED. In short, it runs like this:
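Rats and mice with frontal cortex microdialysis probes and a lateral ventricle cannula received icv LPS (rat 3 μg/5 μL; mouse 0.1 μg/3 μL), and 1 h later oral compound in 20% HP-β-cyclodextrin. BzATP icv (rat 50 μg; mouse 5 μg) followed 1 h later.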

Data set [4] in a line: Free plasma concentration in rat at 1 mg/kg, po after 1 hr by ex vivo equilibrium dialysis. It counts as ADME, organism-based. In short, it runs like this:
(§1)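 Male Sprague–Dawley rats were dosed orally at 1–100 mg/kg, and total plasma concentration was measured at 1 and 2 h. This was multiplied by fraction unbound from ex vivo equilibrium dialysis; mean ± SEM, n = 3 animals.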
(In equilibrium dialysis only unbound substance equilibrates across the membrane.)

Data set [5] is described as follows: Free plasma concentration in rat at 3 mg/kg, po after 2 hrs by ex vivo equilibrium dialysis. The data set is classed as ADME, organism-based. In short, it runs like this: as §1
A short description of data set [6]: Induction of CYP3A4 mRNA expression in human primary hepatocytes at 10 uM. It counts as ADME, cell-based, Hepatocyte. In outline:
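Human hepatocytes were exposed to 10 μM compound. CYP3A4 mRNA was measured as the relative increase, with rifampin at 10 μM as reference inducer.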

In data set [7] the target is Cytochrome P450 2C9 (Homo sapiens, UniProt P11712). The experiment in a line: Inhibition of CYP2C9 (unknown origin) upto 25 uM. The data set is classed as ADME.
Cytochrome P450 2C9, sequence (P11712 whole entry): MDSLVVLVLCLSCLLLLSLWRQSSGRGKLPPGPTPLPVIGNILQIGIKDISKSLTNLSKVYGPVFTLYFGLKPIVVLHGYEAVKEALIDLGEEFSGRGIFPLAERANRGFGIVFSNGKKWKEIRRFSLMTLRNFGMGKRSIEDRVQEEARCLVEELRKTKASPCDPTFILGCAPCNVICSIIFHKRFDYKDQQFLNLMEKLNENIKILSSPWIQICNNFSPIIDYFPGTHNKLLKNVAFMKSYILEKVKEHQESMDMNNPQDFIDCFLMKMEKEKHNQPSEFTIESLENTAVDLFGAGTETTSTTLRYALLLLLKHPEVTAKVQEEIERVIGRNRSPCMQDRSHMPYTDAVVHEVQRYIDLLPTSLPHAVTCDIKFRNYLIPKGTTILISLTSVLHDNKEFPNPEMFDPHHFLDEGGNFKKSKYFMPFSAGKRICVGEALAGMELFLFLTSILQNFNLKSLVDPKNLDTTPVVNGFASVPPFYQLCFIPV
The target of data set [8] is T1, P2X purinoceptor 7 (Mus musculus, UniProt Q9Z1M0).
T1 sequence (Q9Z1M0 whole entry): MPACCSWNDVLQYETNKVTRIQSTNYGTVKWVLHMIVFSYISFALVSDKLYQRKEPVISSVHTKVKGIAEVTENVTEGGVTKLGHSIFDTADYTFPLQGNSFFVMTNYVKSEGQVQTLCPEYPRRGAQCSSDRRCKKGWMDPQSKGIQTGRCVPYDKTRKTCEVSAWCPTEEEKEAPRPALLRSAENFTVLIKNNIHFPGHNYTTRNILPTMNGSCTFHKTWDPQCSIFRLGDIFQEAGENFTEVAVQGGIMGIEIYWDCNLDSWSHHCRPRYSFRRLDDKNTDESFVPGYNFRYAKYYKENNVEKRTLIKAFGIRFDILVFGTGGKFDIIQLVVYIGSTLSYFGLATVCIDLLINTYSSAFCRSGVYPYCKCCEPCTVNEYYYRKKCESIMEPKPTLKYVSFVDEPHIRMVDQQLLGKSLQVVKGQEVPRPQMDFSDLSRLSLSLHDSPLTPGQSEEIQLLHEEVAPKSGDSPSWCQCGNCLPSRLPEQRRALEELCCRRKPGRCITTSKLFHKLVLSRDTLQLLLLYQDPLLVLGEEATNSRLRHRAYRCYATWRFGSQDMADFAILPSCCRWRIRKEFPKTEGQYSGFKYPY
The experiment in a line: Antagonist activity at mouse P2X7 receptor expressed in HEK293 cells assessed as inhibition of BzATP-induced calcium-flux measured after 60 mins by FLIPR analysis. It counts as cell-based. In outline:
(§2)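 Stable rat or mouse P2X7 HEK293 cells in HBSS/20 mM HEPES/2.5 mM probenecid/0.05% BSA, pH 7.4, were loaded with Fluo-4 NW (37 °C 30 min, RT 30 min). After 30 min at RT, calcium fluorescence was read by FLIPR; n ≥ 3.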

Data set [9] is described as follows: in vitro. The following applies: rat, liver microsomes. Background: Microsomes from liver hold many membrane-bound enzymes, among them those of drug oxidation.
Data set [10] concerns the target T2, P2X purinoceptor 7 (Rattus norvegicus, UniProt Q64663).
T2 sequence (Q64663 whole entry): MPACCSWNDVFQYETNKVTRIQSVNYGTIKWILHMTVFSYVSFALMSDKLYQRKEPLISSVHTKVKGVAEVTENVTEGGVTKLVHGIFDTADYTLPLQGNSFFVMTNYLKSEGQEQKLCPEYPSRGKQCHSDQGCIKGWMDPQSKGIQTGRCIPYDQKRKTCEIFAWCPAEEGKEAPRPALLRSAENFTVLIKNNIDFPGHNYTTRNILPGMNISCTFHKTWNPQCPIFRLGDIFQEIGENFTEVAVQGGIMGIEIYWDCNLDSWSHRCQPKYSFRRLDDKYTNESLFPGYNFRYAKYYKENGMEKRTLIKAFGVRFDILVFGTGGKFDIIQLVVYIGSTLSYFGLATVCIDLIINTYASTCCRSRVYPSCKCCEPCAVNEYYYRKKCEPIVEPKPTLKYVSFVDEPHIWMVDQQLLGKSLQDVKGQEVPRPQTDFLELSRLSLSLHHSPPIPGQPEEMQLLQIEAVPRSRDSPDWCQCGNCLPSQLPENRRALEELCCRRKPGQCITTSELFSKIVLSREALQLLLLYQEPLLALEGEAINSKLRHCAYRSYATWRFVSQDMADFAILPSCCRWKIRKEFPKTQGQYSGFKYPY
In words: Displacement of [3H]-A-804598 from rat P2X7 receptor expressed in HEK293 cell membrane by in vitro binding assay. The data set is classed as cell membranes.

For data set [11], the target named is T2, P2X purinoceptor 7. The experiment in a line: Antagonist activity at rat P2X7 receptor expressed in HEK293 cells assessed as inhibition of BzATP-induced calcium-flux measured after 60 mins by FLIPR analysis. The data set is classed as cell-based. In outline:
as §2

The target in data set [12] is T3, Potassium voltage-gated channel subfamily KQT member 1 (Homo sapiens, UniProt P51787).
T3 sequence (P51787 whole entry): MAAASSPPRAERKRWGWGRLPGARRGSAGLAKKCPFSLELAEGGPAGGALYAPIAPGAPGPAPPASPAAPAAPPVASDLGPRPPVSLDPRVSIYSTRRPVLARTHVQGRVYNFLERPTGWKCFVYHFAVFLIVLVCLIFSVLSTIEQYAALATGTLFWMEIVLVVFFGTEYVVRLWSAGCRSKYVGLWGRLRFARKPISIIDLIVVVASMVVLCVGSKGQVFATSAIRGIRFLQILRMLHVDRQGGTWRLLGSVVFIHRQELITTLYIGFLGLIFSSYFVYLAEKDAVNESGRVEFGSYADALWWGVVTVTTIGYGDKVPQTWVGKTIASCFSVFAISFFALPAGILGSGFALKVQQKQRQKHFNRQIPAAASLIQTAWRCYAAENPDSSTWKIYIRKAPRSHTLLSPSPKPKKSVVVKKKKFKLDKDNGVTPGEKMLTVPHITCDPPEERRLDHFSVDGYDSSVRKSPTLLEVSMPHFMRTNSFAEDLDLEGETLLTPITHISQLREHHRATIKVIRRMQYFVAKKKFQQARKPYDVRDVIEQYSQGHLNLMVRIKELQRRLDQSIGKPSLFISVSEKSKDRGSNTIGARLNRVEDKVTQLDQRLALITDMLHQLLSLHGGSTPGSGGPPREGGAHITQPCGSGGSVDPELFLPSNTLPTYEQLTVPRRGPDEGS
The experiment in a line: Inhibition of human KCNQ1 at 10 uM. In outline: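 Human Nav1.5, Cav1.2 and KCNQ1/minK channels were tested at 10 μM.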

A short description of data set [13]: Cmax in female mouse at 100 mg/kg, po administered as single dose. The following applies: in vivo.
Data set [14] is described as follows: Free plasma concentration in rat at 3 mg/kg, po after 1 hr by ex vivo equilibrium dialysis. It counts as ADME, organism-based. In short, it runs like this: as §1

Turning to `O=C(NC[C@H](c1ccc(Cl)cc1)N1CCOCC1)c1sc(-c2ncccn2)nc1C(F)(F)F`, the figures for the maximum concentration (Cmax) in [1] and in data set [13] were 39.6 µM and 140 µM, respectively. This molecule also had an AUC(0-t) at 8 h in [2] of 399 µM·h. Also, the minimal effective dose in data set [3] was determined as 3 mg/kg. The “Cp(f)” value in [4] is 0.0224 µM; in data set [5], 0.0914 µM; in [14], 0.0712 µM. In [6], this molecule returned an Activity of 26.9%. The “inhibition (INH)” value in data set [7] and in [12] was “Not Active” each time. The IC50 was 0.022 µM in data set [8] and 0.0024 µM in data set [11]. The CLint scaled at 1 h, 1 µM in data set [9] was 85 mL/min/kg. The same molecule had an inhibitory constant (Ki) in data set [10] of 0.013 µM.
